The source made the active and inactive calls. The calls are words filed in the database; no cut-off is given here.

In one assay the target is T1, Protein arginine N-methyltransferase 1 (Homo sapiens, UniProt Q99873). The assay can be described thus: Inhibition of His6x-tagged PRMT1-mediated arginine methylation expressed in Escherichia coli BL21 (DE3) assessed as residual activity at 500 uM using H4(1-20) and [14C]-AdoMet by scintillation counting.
Target sequence in this assay (Q99873 whole entry, looked up): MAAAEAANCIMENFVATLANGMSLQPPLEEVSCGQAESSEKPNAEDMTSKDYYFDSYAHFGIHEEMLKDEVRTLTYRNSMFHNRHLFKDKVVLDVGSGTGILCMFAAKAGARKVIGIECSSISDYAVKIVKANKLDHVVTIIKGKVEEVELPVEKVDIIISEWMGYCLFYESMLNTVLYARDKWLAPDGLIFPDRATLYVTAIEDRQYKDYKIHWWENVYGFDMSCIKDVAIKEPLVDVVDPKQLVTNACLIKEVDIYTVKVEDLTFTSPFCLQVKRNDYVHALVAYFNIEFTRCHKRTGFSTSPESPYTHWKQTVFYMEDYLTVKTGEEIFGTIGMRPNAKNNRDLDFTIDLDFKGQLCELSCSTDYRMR
Take `O=S(=O)(O)c1cc(O)c2c(S(=O)(=O)O)cc(S(=O)(=O)O)cc2c1`: the inhibition result was “inactive”. Still for that read-out and setting: the same measure for `CCOc1ccc(S(=O)(=O)NCCNS(=O)(=O)c2ccc(OCC)c3ccccc23)c2ccccc12`: “inactive”; for `O=Cc1ccc(OS(=O)(=O)c2ccc3ccccc3c2)c(Br)c1`: “inactive”. As to `COc1cc(C=O)cc(I)c1OS(=O)(=O)c1ccc2ccccc2c1`, the inhibition entry is “inactive”.

On to `CCOc1cc(C=O)cc(Br)c1OS(=O)(=O)c1ccc2ccccc2c1`, for which the inhibition entry was “inactive”. The same measure, in the same setting: the same measure for `NS(=O)(=O)c1ccc2c(O)cc(S(N)(=O)=O)cc2c1`: “inactive”. Same read-out and setting: next, `CNc1ccc2c(O)cc(S(=O)(=O)O)cc2c1`: “inactive”.

With `O=S(=O)(Nc1ccccc1)c1cc(S(=O)(=O)Nc2ccccc2)c2cc(O)ccc2c1`, the inhibition result is “inactive”. The same measure, in the same setting: next, `CCOc1cc(C=O)ccc1OS(=O)(=O)c1ccc2ccccc2c1`: “inactive”. Same read-out and setting: next, `COc1ccc(S(=O)(=O)Oc2ccc3ccccc3c2)c2ccccc12`: “inactive”; `COc1ccc(S(=O)(=O)Nc2ccc(S(=O)(=O)Nc3cccc4ccccc34)cc2)cc1OC`: “inactive”; `O=S(=O)(Oc1c(Br)cc(Br)cc1Br)c1ccc2ccccc2c1`: “inactive”. On the same count and under the same terms, next, `O=S(=O)(Oc1cccc2c(OS(=O)(=O)c3ccccc3)cccc12)c1ccccc1`: “inactive”; `CC(=O)Nc1cc([N+](=O)[O-])c(N(C)S(=O)(=O)c2ccccc2)c2ccccc12`: “inactive”; `Nc1cc(S(=O)(=O)O)cc2cccc(S(=O)(=O)O)c12`: “inactive”.

For the compound `CCOC(=O)c1ccc(N2C(=O)CC(Sc3ccccc3C(=O)O)C2=O)cc1` (stereo not given), the inhibition entry is “inactive”.

As for `NS(=O)(=O)c1ccc(CNc2ccnc3cc4ccccc4cc23)cc1`, the inhibition entry is “inactive”.

The target of the next assay is T1, Protein arginine N-methyltransferase 1. The assay can be described thus: Inhibition of His6x-tagged PRMT1-mediated protein arginine methylation expressed in Escherichia coli BL21 (DE3) using H4(1-20) and [14C]-SAM by scintillation counting.
Target sequence in this assay (Q99873 whole entry): as the sequence (Q99873 whole entry, looked up) above
Turning to `Cc1ccc(C(=O)Nc2ccc(S(=O)(=O)O)c3cc(S(=O)(=O)O)cc(S(=O)(=O)O)c23)cc1NC(=O)c1cccc(NC(=O)Nc2cccc(C(=O)Nc3cc(C(=O)Nc4ccc(S(=O)(=O)O)c5cc(S(=O)(=O)O)cc(S(=O)(=O)O)c45)ccc3C)c2)c1` [SURAMIN], the IC50 was 5.33 µM. Consider `O=S(=O)(O)c1cc(O)c2c(/N=N/c3c(S(=O)(=O)O)cc4cc(S(=O)(=O)O)cc(O)c4c3O)cc(S(=O)(=O)O)cc2c1`, for which the IC50 is 72.1 µM.

Another assay concerns the target T2, Histone-arginine methyltransferase CARM1 (Mus musculus, UniProt Q9WVG6).
T2 sequence (Q9WVG6 whole entry): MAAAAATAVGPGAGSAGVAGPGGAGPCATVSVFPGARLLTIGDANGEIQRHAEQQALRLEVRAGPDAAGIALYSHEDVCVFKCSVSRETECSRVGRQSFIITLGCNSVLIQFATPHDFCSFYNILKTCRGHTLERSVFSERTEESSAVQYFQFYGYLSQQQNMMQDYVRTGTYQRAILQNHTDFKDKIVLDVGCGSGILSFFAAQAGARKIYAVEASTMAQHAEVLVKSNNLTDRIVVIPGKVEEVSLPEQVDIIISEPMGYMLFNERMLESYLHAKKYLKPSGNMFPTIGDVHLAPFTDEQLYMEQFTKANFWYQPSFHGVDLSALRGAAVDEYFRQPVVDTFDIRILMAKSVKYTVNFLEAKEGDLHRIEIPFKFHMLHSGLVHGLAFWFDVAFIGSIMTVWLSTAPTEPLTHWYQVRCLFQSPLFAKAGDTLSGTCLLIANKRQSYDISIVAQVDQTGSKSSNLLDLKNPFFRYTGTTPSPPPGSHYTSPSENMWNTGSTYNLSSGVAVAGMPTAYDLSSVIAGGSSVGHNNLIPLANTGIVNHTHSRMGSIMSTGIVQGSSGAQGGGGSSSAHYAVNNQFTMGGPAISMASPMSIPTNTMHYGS
The assay can be described thus: Inhibition of mouse GST-tagged CARM1-mediated arginine methylation expressed in Escherichia coli BL21 (DE3) using H3(1-31) and [14C]-SAM by scintillation counting. The method in brief: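 GST-tagged mouse CARM1 from E. coli BL21(DE3), glutathione-agarose purified; 5 μM enzyme, 1 mM H3(1-31), 30 μM [14C]-SAM, inhibitor up to 500 μM, 30 °C in 50 mM HEPES pH 8.0, 0.5 mM DTT, 1 mM EDTA, 50 mM NaCl. P81 filter capture, liquid scintillation counting.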
With `CC(=O)Nc1ccc(/N=N/c2c(S(=O)(=O)O)cc3cc(NC(=O)Nc4ccc5c(O)c(/N=N/c6ccccc6)c(S(=O)(=O)O)cc5c4)ccc3c2O)cc1`, the IC50 was found to be 2000 µM.

The target in another assay is Protein arginine N-methyltransferase 6 (Homo sapiens, UniProt Q96LA8). Nature of the assay: Inhibition of His6x-tagged PRMT6-mediated arginine methylation expressed in Escherichia coli BL21 (DE3) using H3(1-31) peptide and [14C]-SAM by scintillation counting. Put shortly: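 His6x-PRMT6 from E. coli BL21(DE3), Ni-NTA purified; 0.5 μM enzyme, 10 μM H3(1-31), 5 μM [14C]-SAM and varied inhibitor at 30 °C in HEPES pH 8.0 buffer with DTT, EDTA, NaCl; 5 min preincubation before enzyme. Product captured on P81 paper, counted by liquid scintillation; IC50 taken at half-maximal activity.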
Protein arginine N-methyltransferase 6, sequence (Q96LA8 whole entry): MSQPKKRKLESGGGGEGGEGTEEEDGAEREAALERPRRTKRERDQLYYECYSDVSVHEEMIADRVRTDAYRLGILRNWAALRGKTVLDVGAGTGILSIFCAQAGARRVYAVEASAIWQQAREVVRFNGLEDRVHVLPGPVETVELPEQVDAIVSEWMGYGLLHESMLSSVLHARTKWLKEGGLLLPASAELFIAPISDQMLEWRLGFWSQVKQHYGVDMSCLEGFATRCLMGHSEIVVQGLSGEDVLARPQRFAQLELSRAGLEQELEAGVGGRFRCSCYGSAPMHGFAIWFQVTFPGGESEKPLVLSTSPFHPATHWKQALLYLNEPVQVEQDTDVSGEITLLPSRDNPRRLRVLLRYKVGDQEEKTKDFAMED
In the case of `CC(=O)Nc1ccc(/N=N/c2c(S(=O)(=O)O)cc3cc(NC(=O)Nc4ccc5c(O)c(/N=N/c6ccccc6)c(S(=O)(=O)O)cc5c4)ccc3c2O)cc1`, the IC50 was 39.2 µM.

The target in the next assay is T3, Histone acetyltransferase p300 (Homo sapiens, UniProt Q09472). Nature of the assay: Inhibition of HAT p300-mediated […] assessed as residual activity at 1 mM using H4(1-20) and [14C]-acetyl CoA by scintillation counting; values are per cent of control.
T3 sequence (Q09472 whole entry): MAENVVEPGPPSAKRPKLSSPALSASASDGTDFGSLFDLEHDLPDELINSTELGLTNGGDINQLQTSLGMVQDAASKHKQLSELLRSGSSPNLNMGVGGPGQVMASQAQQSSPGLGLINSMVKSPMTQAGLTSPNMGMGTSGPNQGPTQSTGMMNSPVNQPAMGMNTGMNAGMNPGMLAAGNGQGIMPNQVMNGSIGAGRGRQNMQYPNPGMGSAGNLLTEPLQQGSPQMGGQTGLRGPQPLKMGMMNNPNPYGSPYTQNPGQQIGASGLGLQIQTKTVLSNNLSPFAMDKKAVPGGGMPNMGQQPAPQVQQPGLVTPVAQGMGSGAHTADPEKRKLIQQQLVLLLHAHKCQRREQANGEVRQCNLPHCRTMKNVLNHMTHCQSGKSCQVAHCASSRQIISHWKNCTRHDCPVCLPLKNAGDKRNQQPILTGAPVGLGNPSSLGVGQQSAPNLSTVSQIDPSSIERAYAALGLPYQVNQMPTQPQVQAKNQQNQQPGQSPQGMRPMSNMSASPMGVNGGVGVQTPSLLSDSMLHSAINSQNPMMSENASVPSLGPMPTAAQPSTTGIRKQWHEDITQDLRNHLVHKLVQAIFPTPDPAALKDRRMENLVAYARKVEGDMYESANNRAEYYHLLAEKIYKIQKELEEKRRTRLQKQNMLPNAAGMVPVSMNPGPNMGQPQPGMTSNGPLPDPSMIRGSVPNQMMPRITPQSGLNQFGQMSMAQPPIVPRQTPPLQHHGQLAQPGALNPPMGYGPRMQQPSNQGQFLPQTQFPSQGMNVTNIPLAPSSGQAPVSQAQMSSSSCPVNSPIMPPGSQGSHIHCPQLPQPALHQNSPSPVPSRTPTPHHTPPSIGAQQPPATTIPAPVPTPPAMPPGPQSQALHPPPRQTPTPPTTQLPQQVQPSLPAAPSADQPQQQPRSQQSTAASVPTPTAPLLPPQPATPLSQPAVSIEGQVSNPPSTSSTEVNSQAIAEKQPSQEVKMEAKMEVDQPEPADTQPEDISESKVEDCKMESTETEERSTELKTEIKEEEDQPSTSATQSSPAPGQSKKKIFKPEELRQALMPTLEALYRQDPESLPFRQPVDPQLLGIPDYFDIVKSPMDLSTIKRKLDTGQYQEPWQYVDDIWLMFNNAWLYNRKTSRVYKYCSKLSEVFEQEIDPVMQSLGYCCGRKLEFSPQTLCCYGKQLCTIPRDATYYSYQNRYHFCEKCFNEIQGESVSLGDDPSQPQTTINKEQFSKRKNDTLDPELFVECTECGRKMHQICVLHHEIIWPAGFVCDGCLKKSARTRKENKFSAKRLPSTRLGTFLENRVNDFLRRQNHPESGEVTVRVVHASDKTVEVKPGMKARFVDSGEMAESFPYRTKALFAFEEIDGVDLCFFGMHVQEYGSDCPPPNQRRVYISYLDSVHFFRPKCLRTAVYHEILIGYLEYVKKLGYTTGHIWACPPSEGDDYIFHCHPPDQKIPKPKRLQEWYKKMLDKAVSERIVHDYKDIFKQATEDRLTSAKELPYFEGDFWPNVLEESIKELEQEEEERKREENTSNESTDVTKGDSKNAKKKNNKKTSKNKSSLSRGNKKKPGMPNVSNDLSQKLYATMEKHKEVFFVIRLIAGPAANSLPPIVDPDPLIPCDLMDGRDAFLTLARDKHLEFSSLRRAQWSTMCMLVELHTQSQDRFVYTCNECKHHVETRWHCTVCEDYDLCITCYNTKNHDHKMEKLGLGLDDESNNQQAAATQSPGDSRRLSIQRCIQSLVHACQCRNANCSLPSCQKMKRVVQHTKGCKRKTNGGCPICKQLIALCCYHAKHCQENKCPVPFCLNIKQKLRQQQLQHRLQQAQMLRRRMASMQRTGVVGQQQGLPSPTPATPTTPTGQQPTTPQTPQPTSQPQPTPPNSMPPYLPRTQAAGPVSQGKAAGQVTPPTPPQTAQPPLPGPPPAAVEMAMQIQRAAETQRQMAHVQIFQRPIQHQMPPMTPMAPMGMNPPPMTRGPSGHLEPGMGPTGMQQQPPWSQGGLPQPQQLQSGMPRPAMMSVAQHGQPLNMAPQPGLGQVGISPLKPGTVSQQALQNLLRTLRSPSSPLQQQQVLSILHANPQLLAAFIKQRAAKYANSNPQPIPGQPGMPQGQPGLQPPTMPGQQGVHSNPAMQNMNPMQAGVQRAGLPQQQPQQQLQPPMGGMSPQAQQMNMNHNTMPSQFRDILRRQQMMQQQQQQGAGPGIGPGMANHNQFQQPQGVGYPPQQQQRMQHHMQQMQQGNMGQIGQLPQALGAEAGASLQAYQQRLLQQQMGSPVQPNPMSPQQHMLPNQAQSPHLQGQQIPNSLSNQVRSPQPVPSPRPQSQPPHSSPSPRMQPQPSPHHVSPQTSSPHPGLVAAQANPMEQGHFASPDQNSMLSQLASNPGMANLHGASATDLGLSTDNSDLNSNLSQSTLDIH
With `N=C(N)c1ccc(/C=C/c2ccc(C(=N)N)cc2)cc1`, the residual activity is 84%.

In a further assay the target is T3, Histone acetyltransferase p300. The assay can be described thus: Inhibition of HAT p300-mediated […] using H4(1-20) and [14C]-acetyl CoA by scintillation counting. Put shortly: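 Recombinant p300 HAT domain (1287-1666), 20 nM, with 10 μM H4(1-20) and 10 μM [14C]-acetyl CoA plus increasing inhibitor in 50 mM HEPES pH 8.0, 50 mM NaCl, 0.5 mM DTT, 1 mM EDTA; 10 min at 30 °C. Quenched on P81 filter paper, acetylated product counted by liquid scintillation; fractional activity plotted against inhibitor concentration.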
`CC(=O)Nc1ccc(/N=N/c2c(S(=O)(=O)O)cc3cc(NC(=O)Nc4ccc5c(O)c(/N=N/c6ccccc6)c(S(=O)(=O)O)cc5c4)ccc3c2O)cc1` registered a half-maximal inhibitory concentration (IC50) of 21.3 µM. `O=C(Nc1ccc2c(O)cc(S(=O)(=O)O)cc2c1)Nc1ccc2c(O)cc(S(=O)(=O)O)cc2c1`: the IC50 came out at 118 µM.

In the next assay the target is T1, Protein arginine N-methyltransferase 1. Nature of the assay: Inhibition of His6x-tagged PRMT1-mediated arginine methylation expressed in Escherichia coli BL21 (DE3) assessed as residual activity at 100 uM using H4(1-20) and [14C]-AdoMet by scintillation counting; values are per cent of control.
Target sequence in this assay (Q99873 whole entry, looked up): as the sequence (Q99873 whole entry, looked up) above
For the compound `CC(=O)Nc1ccc2cc(S(=O)(=O)O)cc(OS(=O)(=O)c3ccccc3)c2c1`, the residual activity turned out to be 71.4%. The same measure, in the same setting: the same measure for `O=C(Nc1cccc2c(S(=O)(=O)O)cccc12)c1ccccc1`: 86.9%.

A further assay deals with Protein arginine N-methyltransferase 3 (Homo sapiens, UniProt O60678). The assay can be described thus: Inhibition of His6x-tagged PRMT3-mediated arginine methylation expressed in Escherichia coli BL21 (DE3) using GAR R4 peptide and [14C]-SAM by scintillation counting. Put shortly: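 His6x-PRMT3 expressed in E. coli BL21(DE3), Ni-NTA purified; 0.1 μM enzyme, 2 μM R4 peptide, 5 μM [14C]-SAM, varied inhibitor, 30 °C in 50 mM HEPES pH 8.0, 0.5 mM DTT, 1 mM EDTA, 50 mM NaCl; 5 min preincubation before enzyme. P81 filter capture, liquid scintillation; IC50 = inhibitor concentration giving half-maximal activity.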
Protein arginine N-methyltransferase 3, sequence (O60678 whole entry): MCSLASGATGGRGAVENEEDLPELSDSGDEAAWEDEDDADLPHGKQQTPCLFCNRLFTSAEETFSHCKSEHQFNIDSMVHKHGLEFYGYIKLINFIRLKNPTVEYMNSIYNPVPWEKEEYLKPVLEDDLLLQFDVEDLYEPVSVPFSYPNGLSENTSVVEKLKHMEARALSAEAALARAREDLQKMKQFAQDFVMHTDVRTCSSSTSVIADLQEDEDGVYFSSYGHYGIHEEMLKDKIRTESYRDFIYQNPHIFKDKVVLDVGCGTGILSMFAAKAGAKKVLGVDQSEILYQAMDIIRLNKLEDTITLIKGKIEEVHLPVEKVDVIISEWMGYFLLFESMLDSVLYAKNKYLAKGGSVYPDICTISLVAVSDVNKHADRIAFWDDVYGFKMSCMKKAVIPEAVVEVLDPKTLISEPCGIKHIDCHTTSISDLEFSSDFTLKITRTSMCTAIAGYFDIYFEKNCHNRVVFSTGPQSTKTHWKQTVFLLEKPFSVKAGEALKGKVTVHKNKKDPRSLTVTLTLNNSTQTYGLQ
Consider `CC(=O)Nc1ccc(/N=N/c2c(S(=O)(=O)O)cc3cc(NC(=O)Nc4ccc5c(O)c(/N=N/c6ccccc6)c(S(=O)(=O)O)cc5c4)ccc3c2O)cc1`, for which the half-inhibitory concentration (IC50) stood at 7.1 µM.

The target of the next assay is T1, Protein arginine N-methyltransferase 1. The assay can be described thus: Inhibition of His6x-tagged PRMT1-mediated protein arginine methylation expressed in Escherichia coli BL21 (DE3) assessed as retained fractional activity of enzyme at 100 uM using H4(1-20) and [14C]-AdoMet by scintillation counting. Further details: scale not given: the % may be the effect or the level left. Put shortly: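 His6x-PRMT1 (0.1 μM) with 2 μM H4(1-20) and 5 μM [14C]-AdoMet, compound at 100 μM or absent, 30 °C in 50 mM HEPES pH 8.0, 0.5 mM DTT, 1 mM EDTA, 50 mM NaCl. Substrates and compound preincubated 5 min before enzyme addition. Quenched on P81 paper, NaHCO3 wash, methylated product counted by liquid scintillation.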
Target sequence in this assay (Q99873 whole entry, looked up): as the sequence (Q99873 whole entry, looked up) above
For the compound `CCOC(=O)[C@H]1CCCN(S(=O)(=O)c2cc(S(=O)(=O)c3ccccc3)cs2)C1`, the Activity turned out to be 100%. Same read-out and setting: next, `N#Cc1cccc(C#N)c1Oc1ccc(S(=O)(=O)Nc2ccc(Cl)cc2)cc1`: 100%; `Cn1c(SCC(=O)Nc2ccccc2)nnc1-c1cncc(C#Cc2ccccc2)c1`: 100%; `O=C1N=c2ccccc2=C1Nc1ccc(Cc2ccc(NC3=c4ccccc4=NC3=O)cc2)cc1`: 100%. The same measure, in the same setting: the same measure for `Cc1ccccc1Nc1nc(-c2ccccc2)c(C(=O)Nc2cccnc2)s1`: 100%; for `O=C(OC[C@@H]1CO[C@@](Cn2ccnc2)(c2ccc(Cl)cc2Cl)O1)c1ccccc1`: 100%.

A further assay shares this target. The assay can be described thus: Inhibition of His6x-tagged PRMT1-mediated protein arginine methylation expressed in Escherichia coli BL21 (DE3) using GAR R4 peptide and [14C]-AdoMet by scintillation counting.
Target sequence in this assay (Q99873 whole entry): as the sequence (Q99873 whole entry, looked up) above
As for `Cc1ccc(C(=O)Nc2ccc(S(=O)(=O)O)c3cc(S(=O)(=O)O)cc(S(=O)(=O)O)c23)cc1NC(=O)c1cccc(NC(=O)Nc2cccc(C(=O)Nc3cc(C(=O)Nc4ccc(S(=O)(=O)O)c5cc(S(=O)(=O)O)cc(S(=O)(=O)O)c45)ccc3C)c2)c1` [SURAMIN], the IC50 worked out at 1010 µM. Same read-out and setting: the same measure for `O=S(=O)(O)c1cc(O)c2c(/N=N/c3c(S(=O)(=O)O)cc4cc(S(=O)(=O)O)cc(O)c4c3O)cc(S(=O)(=O)O)cc2c1`: 463 µM.

The IC50 is the concentration that inhibits the measured activity by half. The residual activity is the activity still measured, relative to the control.

Values taken from ChEMBL document CHEMBL1268868, “Discovery and mechanistic study of a class of protein arginine methylation inhibitors” (J Med Chem, 2010).
